Measured values reported in the EternaBench riboswitch data.

Tested on: MS2 coat protein
Test: apparent Kd, MS2 coat protein; higher = weaker binding; RNA-MaP array; FMN 200 µM where present
Outline: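 Green signal was scaled to red-channel RNA signal and control-cluster median Fmax, and the apparent Kd was taken as the median of filtered per-cluster binding-curve fits. The binding series used SNAP-549-labelled MS2 coat protein from 0.7 or 1.5 nM, doubling to 3 µM, on designs transcribed by stalled E. coli RNA polymerase on Illumina sequencing-chip clusters. Each series ran without and then with constant ligand in 100 mM Tris-HCl pH 7.5, 80 mM KCl, 4 mM MgCl2, BSA, DTT, yeast tRNA and Tween-20.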

[1] = designed as: ON switch for flavin mononucleotide, no ligand
[2] = ligand present: flavin mononucleotide, designed as: ON switch for flavin mononucleotide
[3] = designed as: OFF switch for flavin mononucleotide, no ligand
[4] = ligand present: flavin mononucleotide, designed as: OFF switch for flavin mononucleotide

Sequence | apparent Kd [1] | apparent Kd [2] | apparent Kd [3] | apparent Kd [4]
GGGUACAUCGGAGGAUAUCAUGUAAUUACAUGAGGAUCACCCAUGUCGAUGGAGACAUCGGAGAUUGAGAAGGCCGAUGUACCG | 316 nM | 12.4 nM | – | –
GGGUAGUGAGGAUAUCGUUGUUAGGAGGAGAAGGUAGGAGGCGAGAAGGCACAUGAGGAUCACCCAUGUAUGAG | – | – | 31 nM | 28.1 nM
GGGUGACAUGAGGAUCACCCAUGUCAGGAUAUGAUACUAUGUACUUCGGUACAUAGUAUCAGAAGGGACAUCAU | – | – | 284 nM | 29.9 nM
GGUACCAUCACAGGAUAUGCUUUUCUUUGGGAAGCAGAAGGGUGUAACAUGAGGAUCACCCAUGUGGUGCCAGGGCGUUAGCCC | 188 nM | 16.8 nM | – | –
GGUACCAUCGCAGGAUAUGCUAGGGUUUCCUUAGCAGAAGGGUGAUAACAUGAGGAUCACCCAUGUGGUACCGGGCGUGAGCCC | 95 nM | 1160 nM | – | –
GGUACCAUUACAGGAUAUGCUUUCCUUUGGAAAGCAGAAGGGUGUAACAUGAGGAUCACCCAUGUGGUGCCAGGGCGUGAGCCC | 659 nM | 182 nM | – | –
GGUACCUUUACAGGAUAUGCUAGGGUUUCCUUAGCAGAAGGGUGAUACAUGAGGAUCACCCAUGUGGUGCCAGGGCGUGAGCCC | 117 nM | 341 nM | – | –
GGUACCUUUACAGGAUAUGCUAUCCUUUGGGUAGCAGAAGGGUGAUACAUGAGGAUCACCCAUGUGGUGCCAGGGCGUGAGCCC | 93.2 nM | 313 nM | – | –
GGUACUCAAAGAGUACCAAUACGAACAUGAGGAUCACCCAUGUAGGAUAUGCUACUCAAAGAGUAGCAGAAGGACAUGUACCUA | – | – | 17.5 nM | 99.2 nM
GGUACUCAAAGAGUACCACUACGAACAUGAGGAUCACCCAUGUAGGAUAUGCUACUCAAAGAGUAGCAGAAGGACAUGUGCCUA | – | – | 17.9 nM | 123 nM
GGUCCACAUGAGGAUCACCCAUGUUAGGAUAUCUCGCCCGAGUCGUUAUGGGCCGGGCAGAGAAGGAAUGUGAA | – | – | 21.7 nM | 20.2 nM
GGUCCGAGUGUGAGGAUAUGCUGGUCCUUGGAUCAGCAGAAGGCACAUGAGGAUCACCCAUGUGGAGACGGACC | – | – | 206 nM | 538 nM
GGUCGUCACAUGAACAUGAGGAUCACCCAUGUAAAUUCUCAUGAGGAUAUGGAUCCUAAUUGGAUCCAGAAGGCAUGGACGACC | 1090 nM | 333 nM | – | –
GGUCUUCAAGUCAGGAUAUCGUCUAAUAGAUAUAACGAGAAGGGACAUGAGGAUCACCCAUGUCGUCUCAUCAG | – | – | 23.6 nM | 69.1 nM
GGUGAAUGAACAUGAGGAUCACCCAUGUACAGGAAACUGAAUGAGGAUAUCCAUAGCAAAGCUAUGGAGAAGGUAUGGGUCACC | 40.5 nM | 44.9 nM | – | –
GGUGCAUAUGAGAAGGCGAUCAUGAAACAUGAUCGAGGAUAUCAUGUAAACAUGAGGAUCACCCAUGUAUGGGAAUAAUGCACC | 112 nM | 10.4 nM | – | –
GGUGCGUCUGUGAGGAUAUGCUGGUCCUUGGAUCAGCAGAAGGCACAUGAGGAUCACCCAUGUGGUGUCGUACC | – | – | 233 nM | 129 nM
GGUGGACAUGAGGAUCACCCAUGUGAGGAUAUCGGCCGGCUCGUGGUGGCUGGCUUCUCGAGAAGGCGCAUAGU | – | – | 69.4 nM | 118 nM
GGUGGACAUGAGGAUCACCCAUGUGAGGAUAUCGGCCGGUUCGCGGUGGCUGGCGUCUCGAGAAGGCACAUAGU | – | – | 99.1 nM | 139 nM
GGUGGACAUGAGGAUCACCCAUGUGAGGAUAUCGGCUGGCUAGCGGCGGAUGGCUUCUCGAGAAGGCGCAUUGU | – | – | 86.4 nM | 75 nM
GGUGGACAUGAGGAUCACCCAUGUGAGGAUAUCGGCUGGUACGUGUUGGCUGGCAUCUCGAGAAGGCACAUAGG | – | – | 166 nM | 49.3 nM
GGUGGACAUGAGGAUCACCCAUGUGAGGAUAUCGGCUGGUACGUGUUGGCUGGCAUCUCGAGAAGGCACAUAGU | – | – | 80.9 nM | 180 nM
GGUGGCGACGAGAAGGUUCACACAUGAGGAUCACCCAUGUAUGACAUGAGGAUCACCCAUGUAAGGGAGGAUAUUGGAUUUACC | – | – | 92.8 nM | 91.4 nM
GGUGUGUUAGGAUAUCGCGGCGGCGGCGUUUGUUGUUGUUGUGAGAAGGAACAUGAGGAUCACCCAUGUGCGCC | – | – | 27.3 nM | 75.5 nM
GGUUAAUAUCGAGGAUAUGUCUAGACACAUGAGGAUCACCCAUGUAUGUGUAUAGAAGGCGAUAUUAACAGCAUGUUACAUGCU | 40.8 nM | 16 nM | – | –
GGUUGGCGAGGAUAUACAUGAGGAUCACCCAUGUGGUCCUAAGAUAAAAUAGACCUUUGUAGAAGGCGCGGGUC | – | – | 136 nM | 122 nM
GGUUGGCGAGGAUAUACAUGAGGAUCACCCAUGUGGUCCUGCGGUGGUGUCGCCCUUUGUAGAAGGCGCGGGUC | – | – | 59.1 nM | 56.6 nM
GGUUGGCGAGGAUAUACAUGAGGAUCACCCAUGUGGUCCUGUGGCUGAUCUUGCCUUUGUAGAAGGCGCGAAUC | – | – | 25.4 nM | 103 nM

Sequence | apparent Kd [1] | apparent Kd [2] | apparent Kd [3] | apparent Kd [4]
GGUUGUCAUAGUCAUCCUUAACGAACAUGAGGAUCACCCAUGUAGGAUAUGCUACUCAAAGAGUAGCAGAAGGGCGUGUGUCUU | – | – | 56.6 nM | 62.9 nM
GGUUGUCAUCGUCAUCCUUUCGGUACAUGAGGAUCACCCAUGUAGGAUAUGCUGCUCUCGGUGUGGCAGAAGGGCGUGUGUGUU | – | – | 24.4 nM | 39.5 nM
GUAAACCGGUGAGGAUAUUUAUAAUAGAGCUUUAUGAUAUACAUGAGGAUCACCCAUGUUACUUUAAAGAAGGCAUCGGAAAUG | – | – | 21.4 nM | 17.2 nM
GUACCAUAUGAGAAGGCGAUCAUGAAACAUGAUCGAGGAUAUCAUGAAAACAUGAGGAUCACCCAUGUAUGGGUAUUAAGGUAC | 61.4 nM | 23.7 nM | – | –
GUACGGAAGGAGAAGGGCUAGGAGGUCCAGCUUAUGUGUGUUGCAACAUGAGGAUCACCCAUGUAGCAGGAUAUCCUUUGUACA | – | – | 45.7 nM | 265 nM
GUACUCAUGUAAGGAUAUGCAGCCGUUUCGGCUGCAGAAGGUACUAUAAUACAUGAGGAUCACCCAUGUCUCUCGCAUUGCGAG | 465 nM | 98.4 nM | – | –
GUACUGAAGCCUUGCUUUAGUCGUACAUGAGGAUCACCCAUGUAGGAUAUGGUAGGCUUUGCUUACUAGAAGGAUAGAGUGAUC | – | – | 56.1 nM | 34 nM
GUACUGAGGCUUUGCUUUAGUCGUACAUGAGGAUCACCCAUGUAGGAUAUGGUAGGCUUUGCUUACCAGAAGGACAGAGUGAUC | – | – | 168 nM | 85.7 nM
GUACUUGUGCAGAAGGGCAUUGAAUUAGGUUUUUAGGUUGAUCAGAAAUGCAGGAUAUGUUAAACAUGAGGAUCACCCAUGUAC | 66.3 nM | 13.7 nM | – | –
GUAGAGAUUACAUGAGGAUCACCCAUGUCAGAACGGGUAAUCAGAAGGUAUUAUUAGAGAGAGGGUAAGGAUAUGAUUUUUUAU | 634 nM | 438 nM | – | –
GUAGAUAGAUAGAAGGUAUGGUAUUAGAUUAAAUAAGGAUAUAUGAACAUGAGGAUCACCCAUGUAUUAUGGGAUAGAUAGACU | 228 nM | 153 nM | – | –
GUAGCAUACAGAGGAUAUUCAAAACCGGAAACGGACAUGAGGAUCACCCAUGUGGCGAAAGCCAGGGAGAAGGCUGAAUGCUAC | 32.8 nM | 14.8 nM | – | –
GUAGCAUACCGAGGAUAUUCACCGGAAAACCGGACAUGAGGAUCACCCAUGUGGCGAAAGCCUUGGGAGAAGGCGGAAUGCUAC | 135 nM | 19.9 nM | – | –
GUAGCAUACCGAGGAUAUUCAGGGAAUAAAUAAACAUGAGGAUCACCCAUGUGGCGAAAGCCUAGGGAGAAGGCGGAAUGCUAC | 83.6 nM | 21.5 nM | – | –
GUAGCAUACCGAGGAUAUUCAGGGCGUGGAUAAACAUGAGGAUCACCCAUGUGGCGAAAGCCUAGGGAGAAGGCGGAAUGCUAC | 21.5 nM | 16.3 nM | – | –
GUAGCAUACCGAGGAUAUUCAGGGCGUGGUUAAACAUGAGGAUCACCCAUGUGGCGAAAGCCUAGGGAGAAGGCGGAAUGCUAC | 28.7 nM | 22.5 nM | – | –
GUAGCAUACCGAGGAUAUUCAUAUAAUAAAUAAACAUGAGGAUCACCCAUGUGGCGAAAGCCUAGGGAGAAGGCGGAAUGCUAC | 240 nM | 22.6 nM | – | –
GUAGCAUACCGAGGAUAUUCAUUACAUGAGGAUCACCCAUGUUUUAUAGGCCGAUUACGGCCUUGGGAGAAGGCGGAAUGCUAC | 14.8 nM | 11.1 nM | – | –
GUAGCAUACCGAGGAUAUUCUAACCGGAAACGGACAUGAGGAUCACCCAUGUGGCGAAAGCCUUGGGAGAAGGCGGAAUGCUAC | 12.3 nM | 12.8 nM | – | –
GUAGCAUACCGAGGAUAUUCUUAUAAUAAAUAAACAUGAGGAUCACCCAUGUGGCGAAAGCCAAGGGAGAAGGCGGAAUGCUAC | 87.7 nM | 20.1 nM | – | –
GUAGCAUAGGCAGGAUAUUCAUAUAAUAAAUAAACAUGAGGAUCACCCAUGUGGCGAAAGCCUUGGGAGAAGGGCCAAUGCUAC | 933 nM | 60.9 nM | – | –
GUAGCUACAUGAGGAUCACCCAUGUAGGAUAUCGCUAUUGUAAUCAUGUUACAUGAUUACAAUAGCGAGAAGGACGUGUGCUAC | – | – | 9.03 nM | 10.4 nM
GUAGCUACAUGAGGAUCACCCAUGUAGGAUAUCGCUAUUGUAAUCAUGUUACAUGAUUACAAUAGCGAGAAGGACGUUAGCUAC | – | – | 6.5 nM | 7.16 nM
GUAGCUAUCGGAGGAUAUUCAUACCGGAAACGGACAUGAGGAUCACCCAUGUGGCGAAAGCCUUGGGAGAAGGCCGAUCGCUAC | 239 nM | 8.45 nM | – | –
GUAGCUAUCGGAGGAUAUUCAUACCGGAAACGGACAUGAGGAUCACCCAUGUGUCGAAAGCCUUGGGAGAAGGUCGAUAGCUAC | 260 nM | 87.4 nM | – | –
GUAGCUCCUGACAUGAGGAUCACCCAUGUUCAAUUAUUAAAUCAGGAUAUCGGCUAGAAACUAGCCGAGAAGGGAUAUGCUACU | 5.13 nM | 5.97 nM | – | –
GUAGUGUAUGUAGGAUAUGCGAAGCAAAGCUUCGCAGAAGGACAUGAGGAUCACCCAUGUAUUGCAGCCUGCAAUCAGGCUGCU | – | – | 42.2 nM | 184 nM
